Like-named read-outs stand apart in the source and are kept apart here. One block for each compound: values may come before it.
How the values were obtained:
[1] = test system: human α1-acid glycoprotein; experiment: binding to human α1-acid glycoprotein solution by ultrafiltration; assay type: in vitro ADME; settings: human α1-acid glycoprotein (0.1%) in PBS, 500 ng/mL, n = 3
In short: (§1)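 Test compound was spiked to a final 500 ng/mL into 4% human serum albumin or 0.1% human α1-acid glycoprotein in PBS. Samples were incubated 1 h at 37 °C, then ultrafiltered through a 30 kDa cutoff device for 20 min at 13,000 g. Total and filtrate concentrations were measured by LC-MS/MS. %bound = 100×(Ctotal−Cfree)/Ctotal, with the filtrate corrected for membrane adsorption using recovery from water. n = 3.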

stability in plasma = assay type: in vitro ADME, human; settings: for Measured concentration: n = 3
In short: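 Human plasma was spiked at 100 and 500 ng/mL and kept at room temperature or on ice for up to 24 h; percent remaining was taken versus freshly prepared samples. For quantitation, 50 µL plasma plus internal standard and EDTA underwent acetonitrile precipitation and centrifugation, then LC-MS/MS in SRM mode. Calibration spanned 3.9–500 ng/mL, fitted with 1/concentration weighting.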

human serum albumin = human serum albumin (Homo sapiens, UniProt P02768); experiment: binding to human serum albumin solution by ultrafiltration; assay type: in vitro ADME; settings: human serum albumin (4%) in PBS, 500 ng/mL, n = 3
Sequence of human serum albumin (P02768 25-609): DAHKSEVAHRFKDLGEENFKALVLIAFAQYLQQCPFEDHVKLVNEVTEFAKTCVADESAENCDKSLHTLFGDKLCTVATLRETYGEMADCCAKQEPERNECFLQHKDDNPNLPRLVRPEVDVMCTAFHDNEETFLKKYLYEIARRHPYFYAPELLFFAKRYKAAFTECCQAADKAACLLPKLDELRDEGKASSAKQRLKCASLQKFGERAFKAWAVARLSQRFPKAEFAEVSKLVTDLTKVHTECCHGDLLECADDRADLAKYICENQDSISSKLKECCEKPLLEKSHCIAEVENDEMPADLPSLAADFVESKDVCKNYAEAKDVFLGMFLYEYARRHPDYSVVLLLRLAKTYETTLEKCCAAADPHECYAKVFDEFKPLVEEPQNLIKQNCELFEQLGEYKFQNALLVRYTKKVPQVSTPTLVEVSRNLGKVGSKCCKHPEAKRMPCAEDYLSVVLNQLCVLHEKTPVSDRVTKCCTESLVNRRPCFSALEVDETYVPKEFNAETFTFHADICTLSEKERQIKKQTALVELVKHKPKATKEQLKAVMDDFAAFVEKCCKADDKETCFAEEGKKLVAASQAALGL
In short: as §1

human plasma proteins [2] = experiment: plasma binding by ultrafiltration; assay type: in vitro ADME
In short: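 Pooled human plasma was spiked with test compound in DMSO to a final 500 ng/mL; preliminary runs also used 31.25 and 3.9 ng/mL. After 1 h at 37 °C, plasma was ultrafiltered (30 kDa cutoff, 20 min, 13,000 g). Total plasma and ultrafiltrate levels were measured by LC-MS/MS. %bound = 100×(Ctotal−Cfree)/Ctotal, corrected for membrane adsorption via recovery from water. n = 3.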

human plasma proteins [3] = experiment: plasma binding by ultracentrifugation; assay type: in vitro ADME; settings: 500 ng/mL, n = 3
In short: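 Pooled human plasma was spiked with test compound in DMSO (final 500 ng/mL) and incubated 1 h at 37 °C. It was then spun at 50,000 rpm in a fixed-angle rotor for 10 h at 20 °C. The supernatant gave free and whole plasma gave total concentration, both by LC-MS/MS. %bound = 100×(Ctotal−Cfree)/Ctotal. n = 3.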

[4] = stability in different solvents; assay type: physicochemical
In short: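 Remaining amount was quantified by LC-MS/MS: C18 gradient with 0.1% formic acid, positive ESI, SRM m/z 235.2/178.0, 2-amino-6-bromobenzothiazole internal standard.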

[5] = acid hydrolysis also observed; ref Stariat et al., 2009; cited from earlier work
[6] = human plasma, long term (30 days at −80 °C), nominal 3.9 ng/mL
[7] = human plasma, long term (30 days at −80 °C), nominal 31.3 ng/mL
[8] = human plasma, long term (30 days at −80 °C), nominal 500.0 ng/mL
[9] = human plasma, short-term (2 h on ice), nominal 31.3 ng/mL
[10] = human plasma, short-term (2 h on ice), nominal 500.0 ng/mL
[11] = human plasma, three freeze–thaw cycles, nominal 3.9 ng/mL
[12] = human plasma, three freeze–thaw cycles, nominal 500.0 ng/mL
[13] = processed human plasma samples, autosampler for 24 h, nominal 3.9 ng/mL
[14] = processed human plasma samples, autosampler for 24 h, nominal 31.3 ng/mL
[15] = processed human plasma samples, autosampler for 24 h, nominal 500.0 ng/mL

Percentage of bound drug by ultrafiltration [1]: 34.9
degraded in plasma (stability in plasma; 100 ng/mL, room temperature, over 24 h, vs freshly prepared samples): > 40%
stability in plasma (stability in plasma; 500 ng/mL, room temperature, up to 24 h): stable
Bias (stability in plasma; [6]): −0.01%
Measured concentration (stability in plasma; [6]): 3.9 ng/mL
Bias (stability in plasma; [7]): −2.9%
Measured concentration (stability in plasma; [7]): 30.3 ng/mL
Bias (stability in plasma; [8]): 3.2%
Measured concentration (stability in plasma; [8]): 516.4 ng/mL
Bias (stability in plasma; human plasma, short-term (2 h on ice), nominal 3.9 ng/mL): −0.4%
Bias (stability in plasma; [9]): −7.0%
Measured concentration (stability in plasma; [9]): 29.0 ng/mL
Bias (stability in plasma; [10]): −1.3%
Measured concentration (stability in plasma; [10]): 493.9 ng/mL
Bias (stability in plasma; [11]): 4.8%
Measured concentration (stability in plasma; [11]): 4.1 ng/mL
Bias (stability in plasma; human plasma, three freeze–thaw cycles, nominal 31.3 ng/mL): −10.4%
Bias (stability in plasma; [12]): 10.6%
Measured concentration (stability in plasma; [12]): 553.1 ng/mL
Bias (stability in plasma; [13]): 4.0%
Measured concentration (stability in plasma; [13]): 4.1 ng/mL
Bias (stability in plasma; [14]): 13.0%
Measured concentration (stability in plasma; [14]): 35.4 ng/mL
Bias (stability in plasma; [15]): 10.0%
Measured concentration (stability in plasma; [15]): 550.7 ng/mL
stability of plasma samples under storage conditions (stability in plasma; −80 °C for 1 month, 4 °C for 2 h, three freeze–thaw cycles, 24 h in autosampler): stable
Percentage of bound drug by ultrafiltration (human serum albumin): 98.4
Percentage of bound drug by ultrafiltration (human plasma proteins [2]; human plasma, 500 ng/mL, n = 3): 98.8
concentration of free ZMC1 in ultrafiltrate or ultracentrifugation supernatant (human plasma proteins [2]; plasma spiked at 31.25 and 3.9 ng/mL): below the detection limit
Percentage of bound drug by ultracentifugation (human plasma proteins [3]): 97.5
stability in acidic buffer ([4]; 0.1 M HCl, 500 ng/mL, hydrolysis of thiosemicarbazone bond): quickly degraded
stability in PBS ([4]; PBS pH 7.2, 500 ng/mL, 24 h at 4 °C, 37 °C and room temperature): stable without degradation
stability in solvent acetonitrile ([4]; acetonitrile–water 80:20 v/v, 500 ng/mL, 24 h at 4 °C, 37 °C and room temperature): stable without degradation
stability in neutral buffer ([4]; preliminary stability studies): good stability
SMILES: CC(=NNC(=S)N1CCC1)c1ccccn1 [ZMC1, azetidinecarbothioic acid, [1-(2-pyridinyl)ethylidene] hydrazide]

SMILES: CN(C)C(=S)NN=C(c1ccccn1)c1ccccn1 [Dp44mT, di-2-pyridylketone-4,4-dimethyl-3-thiosemicarbazone]
stability in acidic buffer [5]: also observed

From paper PMC5481844 (Biomedical chromatography : BMC, 2015)
